Assay results as given in ChEMBL document CHEMBL2062372, “Biotin analogues with antibacterial activity are potent inhibitors of biotin protein ligase” (ACS Med Chem Lett, 2012).
In brackets after ≈: the same amount, converted by molar mass.

How the values were obtained:
[1] = Displacement of [3H]-biotin from Staphylococcus aureus BPL after 20 mins by scintillation counting
In short: (§1)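 Purified recombinant BPL was tested in an in vitro biotinylation assay that measured incorporation of radiolabeled biotin into protein. Ki is reported where inhibition was seen, as the mean (standard error) of three independent experiments.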

[2] = Displacement of [3H]-biotin from Escherichia coli BPL after 20 mins by scintillation counting; in short: as §1
Biotin--protein ligase = target: T1, Biotin--protein ligase (Homo sapiens, UniProt P50747); experiment: Displacement of [3H]-biotin from human BPL after 20 mins by scintillation counting; in short: as §1
T1 sequence (P50747 whole entry): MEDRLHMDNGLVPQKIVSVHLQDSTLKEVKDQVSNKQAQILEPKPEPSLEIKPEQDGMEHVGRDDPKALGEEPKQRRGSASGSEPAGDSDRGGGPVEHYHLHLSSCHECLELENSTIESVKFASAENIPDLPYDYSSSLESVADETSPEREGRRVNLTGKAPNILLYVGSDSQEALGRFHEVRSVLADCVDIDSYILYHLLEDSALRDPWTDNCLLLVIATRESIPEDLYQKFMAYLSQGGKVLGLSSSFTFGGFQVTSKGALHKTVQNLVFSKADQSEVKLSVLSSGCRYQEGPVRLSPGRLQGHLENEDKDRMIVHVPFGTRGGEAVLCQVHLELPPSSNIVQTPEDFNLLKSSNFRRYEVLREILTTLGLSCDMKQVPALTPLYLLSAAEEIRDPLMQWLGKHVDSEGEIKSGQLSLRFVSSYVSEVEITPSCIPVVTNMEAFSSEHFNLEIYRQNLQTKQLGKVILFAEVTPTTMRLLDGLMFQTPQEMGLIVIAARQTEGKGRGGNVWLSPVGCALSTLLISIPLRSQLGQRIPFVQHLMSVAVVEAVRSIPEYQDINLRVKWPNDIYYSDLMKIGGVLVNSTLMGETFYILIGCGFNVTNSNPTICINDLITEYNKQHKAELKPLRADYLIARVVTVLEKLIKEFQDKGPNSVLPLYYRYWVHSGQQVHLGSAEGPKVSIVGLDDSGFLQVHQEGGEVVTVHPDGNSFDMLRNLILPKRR

[3] = Selectivity ratio of Ki for human BPL to Ki for Staphylococcus aureus BPL
In short: (§2)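 Selectivity is the ratio of Ki values from the radiolabeled-biotin incorporation assay with purified recombinant BPLs. Each Ki is the mean of three independent experiments.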

[4] = Selectivity ratio of Ki for Escherichia coli BPL to Ki for human BPL; in short: as §2
[5] = Selectivity ratio of Ki for Escherichia coli BPL to Ki for Staphylococcus aureus BPL; in short: as §2
HepG2 = experiment: Cytotoxicity against human HepG2 cells assessed as change in metabolic activity at 64 ug/ml after 24 to 48 hrs by WST1 assay; type: ADME, cell-based
[6] = Binding affinity to Staphylococcus aureus BPL by surface plasmon resonance
In short: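 S. aureus BPL was immobilized on the SPR surface, with varying inhibitor concentrations in the running buffer. Ka and kd come from the sensorgrams. KD was calculated from steady-state affinity where on and off rates were too fast for kinetic evaluation.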

Staphylococcus aureus [7] = experiment: Antibacterial activity against methicillin-susceptible Staphylococcus aureus after 16 to 24 hrs by broth microdilution method; type: functional
Staphylococcus aureus [8] = experiment: Antibacterial activity against methicillin-resistant Staphylococcus aureus after 16 to 24 hrs by broth microdilution method; type: functional
Staphylococcus = experiment: Antibacterial activity against coagulase-negative Staphylococcus after 16 to 24 hrs by broth microdilution method; type: functional

SMILES | Ki [1] [µM] | Ki [2] [µM] | Ki (Biotin--protein ligase) [µM] | Ratio Ki [3] | Ratio Ki [4] | Ratio Ki [5] | Activity (HepG2) | Kd [6] [µM] | MIC50 (Staphylococcus aureus [7]) [mg/L] | MIC90 (Staphylococcus aureus [7]) [mg/L] | MIC50 (Staphylococcus aureus [8]) [mg/L] | MIC90 (Staphylococcus aureus [8]) [mg/L] | MIC50 (Staphylococcus) [mg/L] | MIC90 (Staphylococcus) [mg/L]
NCCCCC[C@@H]1SC[C@@H]2NC(=O)N[C@@H]21 | > 20 | > 20 | > 20 |  |  |  |  |  |  |  |  |  |  | 
C#CCCCCCC[C@@H]1SC[C@@H]2NC(=O)N[C@@H]21 | 2.4 | 20 | 12 | 5 | 1.7 | 8.3 | Non-toxic |  |  |  |  |  |  | 
C#CCCCC[C@@H]1SC[C@@H]2NC(=O)N[C@@H]21 | 0.08 | 0.9 | 0.2 | 2.5 | 4.5 | 11.3 | Non-toxic | 0.08 | 8 (≈ 35.7 µM) | 16 (≈ 71.3 µM) | 8 (≈ 35.7 µM) | 16 (≈ 71.3 µM) | 4 (≈ 17.8 µM) | 8 (≈ 35.7 µM)
CCCCCC[C@@H]1SC[C@@H]2NC(=O)N[C@@H]21 | 0.52 | 7.3 | 6.43 | 12.4 | 1.1 | 14 | Non-toxic |  |  |  |  |  |  | 
CCCCC[C@@H]1SC[C@@H]2NC(=O)N[C@@H]21 | 0.05 | 1.1 | 0.14 | 2.8 | 7.9 | 22 | Non-toxic | 0.06 | 8 (≈ 37.3 µM) | 16 (≈ 74.6 µM) | 8 (≈ 37.3 µM) | 16 (≈ 74.6 µM) | 2 (≈ 9.33 µM) | 8 (≈ 37.3 µM)
NCCCC[C@@H]1SC[C@@H]2NC(=O)N[C@@H]21 | > 20 | > 20 | > 20 |  |  |  |  |  |  |  |  |  |  | 
C#CCCCCC[C@@H]1SC[C@@H]2NC(=O)N[C@@H]21 | 0.3 | 7.33 | 3.5 | 11.7 | 2.1 | 24.4 | Non-toxic |  |  |  |  |  |  | 
O=C1N[C@H]2[C@H](CS[C@H]2CCCCCCO)N1 | > 20 | > 20 | > 20 |  |  |  | Non-toxic |  |  |  |  |  |  | 
O=C1N[C@H]2[C@H](CS[C@H]2CCCCCO)N1 | 3.37 | 3.96 | 3.85 | 1.1 | 1 | 1.2 |  | 2.5 |  |  |  |  |  | 
